FN deposition inh: inhibitors of fibronectin matrix deposition, primary screen, AH1F cells, Alexa488-fibronectin fluorescence, plate reader. AH1F fibroblasts, overnight. inhibition, % at 12.6 µM. 350,000 compounds, 0.086% hits. AID 743247, 2014;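 active means mean inhibition across replicates of 30% or more, regardless of how many single replicates reach that level; inconclusive means mean under 30% yet at least half of replicates reach 30%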
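Material: AH1F fibroblast monolayer depositing Alexa488-labelled fibronectin into matrix | Input: 10000 AH1F cells/well | Medium: DMEM plus 2% serum, read in PBS | Reagent: Alexa488-fibronectin, 24 nM final in well | Compound dosing: One dose per compound, pinned | Schedule: 1 h adhesion, overnight exposure | Measured by: Fluorescence at 485 nm excitation, 525 nm emission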
CaV13 ICDI inh: Disruptors of the CACNA1D IQ motif to Ca2+-dependent inactivation inhibitor domain association, primary screening, Förster resonance energy transfer in intact living …; HEK cells, CFP/YFP FRET ICDI-IQ, plate reader, 10 min; percent FRET-ratio fall versus neutral wells; inhibition, % at 12.3 µM; 340,000 compounds, 0.098% hits; AID 743397;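 active means mean replicate inhibition of at least 30% and at least 1% of replicates passing that level; inconclusive means only one of the two criteria is met; inactive means neither criterion is met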
Casp6 inh: human caspase-6 inhibitors, primary screen, biochemical, VEID-R110 fluorescence, single point, set 2. inhibition, % at 12.5 µM. 350,000 compounds, 0.53% hits. purified caspase-6, Z-VEID-R110 cleavage fluorescence. P55212. AID 686996, 2013;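 active means mean inhibition across replicates at least about 35%, with every replicate also reaching that limit, limit read from the data; inconclusive means only one of the two criteria met; inactive means neither criterion met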
Target sequence (P55212 24-179 limits assumed): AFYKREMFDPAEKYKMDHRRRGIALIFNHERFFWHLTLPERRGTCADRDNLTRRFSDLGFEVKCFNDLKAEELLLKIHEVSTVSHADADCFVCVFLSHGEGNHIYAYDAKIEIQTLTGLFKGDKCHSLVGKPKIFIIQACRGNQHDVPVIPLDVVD
Target sequence (P55212 194-293 limits assumed): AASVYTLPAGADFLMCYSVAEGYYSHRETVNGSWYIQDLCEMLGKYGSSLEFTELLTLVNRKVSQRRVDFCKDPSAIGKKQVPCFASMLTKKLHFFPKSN
Xi reactivation: activators of inactive X chromosome reactivation, primary screen, imaging, XiGFP fibroblasts, GFP high-content imaging, set 2 | XiGFP mouse fibroblasts, % GFP-positive cells imaging, 3 d; cells co-treated with 5-aza-dC sensitizer; scaled so ellipticine positive control = 100% | 360,000 compounds, 0.055% hits | activation, % at 7.58 µM | AID 743238, 2013;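 active means mean normalized replicate activation at least 10% and every replicate at or above 10%; inconclusive means only one of the two criteria met; inactive means mean below 10% and not all replicates reach 10%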
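Material: XiGFP fibroblasts, SV40-immortalized. Buffer or medium: DMEM plus 5-aza-dC sensitizer. Compound: single concentration per compound, delivered by pin transfer. Times: 3 days compound exposure. Controls: ellipticine 6 µM.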
DENV2 CPE: inhibitors of DENV2 cytopathic effect, primary screen, cell-based, plate reader, single concentration; DENV2-infected cells, cytopathic effect rescue; CPE inhibition, % at 9.99 µM; 350,000 compounds, 1.7% hits; in the data active means CPE inhibition above about 20%, passing the limit was not always enough; inconclusive means no clear call, values can overlap the other calls; tested in BHK-21 cells
Hits are given with their value; i = inactive; ? = inconclusive; nt = no result shown. Hits are enriched below; roughly 2% of the tested compounds scored in any of these assays.

SMILES	FN deposition inh	CaV13 ICDI inh	Casp6 inh	Xi reactivation	DENV2 CPE
COc1ccccc1C(=O)N1C[C@@H]2[C@H](c3ccccc31)[C@H](CO)N2C(=O)C1CCCC1	i	nt	i	i	22
COc1cccc(C2=CC(=O)C(C(C)(C)C)N2C(C)(C)C)c1 (stereo not drawn)	i	i	i	i	41
COc1cccc(CNC(=O)CCCn2ccc3cc(S(=O)(=O)N4CCCC4)ccc32)c1	i	i	i	i	i
O=C(c1ccccc1)N1C[C@@H]2[C@H](c3ccccc31)[C@H](CO)N2C(=O)Nc1ccccc1Cl	nt	nt	i	i	i
O=C(NCC1CCCCC1)[C@@H]1[C@@H](CO)[C@@H]2Cn3c(ccc(-c4cccnc4)c3=O)[C@H]1N2	nt	nt	i	i	106.4
COc1ccc(S(=O)(=O)N(C)C[C@@H]2Oc3c(NS(=O)(=O)c4ccc(C)cc4)cccc3C(=O)N([C@H](C)CO)C[C@@H]2C)cc1	nt	nt	i	i	i
C[C@H](CO)N1C[C@H](C)[C@H](CN(C)C(=O)c2ccccc2)Oc2cc(C3=CCCCC3)ccc2S1(=O)=O	i	nt	i	i	93
O=C(C[C@H]1CC[C@H]2[C@@H](COC[C@@H](O)CN2C(=O)Nc2ccc(Cl)c(Cl)c2)O1)NCc1ccc(Cl)cc1	i	nt	i	i	29
C[C@H](CO)N1C[C@H](C)[C@@H](CN(C)C(=O)c2cnccn2)Oc2ncc(C#CCN(C)C)cc2C1=O	nt	nt	i	i	i
CCOC(=O)c1sc(C)c2c(=O)n(Cc3ccc(Cl)cc3)c(C)nc12	nt	i	nt	nt	nt
C[C@H]1CN(C)C(=O)c2cc(N)ccc2O[C@@H]1CN(C)S(C)(=O)=O	i	nt	nt	i	nt
COc1ccc2c3c([nH]c2c1)[C@H](CO)N(C(C)=O)CC31CN(C(=O)Nc2ccccc2F)C1	nt	nt	nt	i	i
O=C(NCCCN1CCOCC1)C1CCC(=O)N1CCc1ccccc1 (stereo not drawn)	i	i	i	i	29
CN(C)c1ccc(/C=C/c2ccc3ccccc3n2)cc1	nt	nt	i	nt	nt
CC(C)CC#Cc1ccc2c(c1)O[C@@H](CN(C)C(=O)Cc1ccccn1)[C@H](C)CN([C@H](C)CO)S2(=O)=O	i	nt	i	i	i
CO[C@H]1CN(C)C(=O)c2cc(NS(=O)(=O)CC(F)(F)F)ccc2OC[C@H](C)NC[C@H]1C	i	nt	i	i	i
O=C(O)c1ccc(NC2=C/C(=N/S(=O)(=O)c3cccs3)c3ccccc3C2=O)cc1	i	i	100	i	?
CN1c2ccc(Br)cc2[C@@H]2[C@@H](CCN2S(=O)(=O)c2ccccc2F)[C@H]1CO	i	nt	i	i	i
Cc1ccccc1S(=O)(=O)N1CC[C@@H]2[C@H]1c1cc(-c3ccc(C#N)cc3)ccc1N(C)[C@H]2CO	i	nt	i	i	26.5
CC(C)(C)OC(=O)[C@H](Cc1ccccc1)NC(=O)c1nc[nH]c1C(=O)NC1CCN(C(=O)OC(C)(C)C)CC1	i	i	nt	i	i
O=C(C[C@H]1CC[C@@H](NC(=O)Nc2ccccc2F)[C@@H](CO)O1)NCc1ccc(-c2ccccc2)cc1	nt	nt	i	i	30.2
CO[C@@H]1CN(C)C(=O)c2ccc(NC(C)=O)cc2OC[C@H](C)N(CC2CC2)C[C@H]1C	i	nt	i	i	i
C[C@@H]1CCCCO[C@@H](CN(C)Cc2ccc(C(F)(F)F)cc2)[C@@H](C)CN([C@@H](C)CO)C(=O)c2cc(NS(=O)(=O)c3cn(C)cn3)ccc2O1	nt	nt	i	i	i
c1ccc(CCNCCCOc2cccc3ccccc23)cc1	i	i	i	i	35.2
C[C@@H]1CCCCO[C@@H](CN(C)C(=O)NC2CCCCC2)[C@@H](C)CN([C@@H](C)CO)C(=O)c2cc(NC(=O)c3ccccc3)ccc2O1	i	nt	i	i	i
O=C(O)C[C@H]1C[C@H]2c3cc(NS(=O)(=O)c4ccccc4)ccc3O[C@H]2[C@H](CO)O1	i	nt	i	i	i
C[C@H](CO)N1C[C@H](C)[C@H](CN(C)C(=O)C2CCOCC2)Oc2ncc(Br)cc2C1=O	nt	nt	i	i	i
CN(C)C(=O)C[C@H]1CC[C@H]2[C@@H](COc3ccc(NC(=O)c4cnccn4)cc3C(=O)N2C)O1	i	nt	i	i	60
